Test results as given in ChEMBL document CHEMBL4316619 (Bioorg Med Chem Lett, 2019).

Assays:
[1] = Stability of the compound in mouse liver microsomes assessed as parent compound remaining measured after 15 mins; format: ADME, Microsome; conditions: read-out: Stability
Outline: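 Mouse liver microsomes; percent parent compound remaining measured at 0, 15 and 30 min.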

Influenza A virus = assay: Antiviral activity against Influenza A virus (A/California/7/2009(H1N1)) infected in MDCK cells assessed as reduction in virus-induced cytopathic effect measured on day 5 by Celltiter-Glo luminescence assay; format: functional, organism-based; conditions: 120 h
Outline: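 MDCK cells were infected with seasonal influenza A strains through NIAID resources and scored for protection from virus-induced cell death. Compounds were tested at four concentrations (0.8, 4, 20, 100 μM). EC50/EC90 (reduction of viral cell death) and CC50 (reduction of cell viability) were derived in μM, and SI50 = CC50/EC50.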

[2] = Toxicity in C57BL/6 mouse assessed as adverse effect at 30 mg/kg, ip; format: organism-based; conditions: in vivo

## COc1cc(-c2ccnc3c2c(C)nn3-c2ccc(C(F)(F)F)cc2)ccc1O
[1]
  remaining at 0.25 h: 66%
Influenza A virus
  EC50: 700 nM
  EC90: > 50000 nM
[2]
  Activity: Non-Toxic
